This is a sample that favours compounds with a hit; in the whole collection about 4.2% have one here.
OX1R antag-1: blocks the human orexin 1 receptor. O43613. OX1R-expressing cells, FRET antagonist read-out. inhibition, % at 6.6 µM. 330,000 compounds, 1.8% hits. AID 485270; in the data active means inhibition mostly above about 38%, no sharp cut-off; inactive means mostly below about 40%;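 further: 0% = agonist challenge alone and 100% = reference antagonist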
OX1R antag-2: blocks the human orexin 1 receptor | O43613 | CHO/OX1R cells, Fluo-8 calcium fluorescence, orexin A | inhibition, % at 5 µM | 330,000 compounds, 0.43% hits;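 active means inhibition above its plate's threshold, mean inhibition of all tested compounds on the plate plus 3 SD, cut at about 37% in these data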;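 further: 0% = orexin A challenge wells and 100% = SB-334867-A antagonist wells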
GalR3 antag: antagonists of human GalR3. inhibition, % at 3 µM. 360,000 compounds, 0.44% hits. HEK293 GalR3-CNG cAMP membrane potential fluorescence; galR3 body fused to GalR1 C-terminus. AID 651719;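 active means inhibition above the screen-wide average plus 3 SD, cut at about 13% in these data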;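 further: forskolin and galanin both at EC90 stimulate the cells; cAMP rise reported by CNG channel membrane potential dye signal; 0% = forskolin plus galanin with DMSO and 100% = forskolin alone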
Target sequence (O60755 1-299 limits assumed): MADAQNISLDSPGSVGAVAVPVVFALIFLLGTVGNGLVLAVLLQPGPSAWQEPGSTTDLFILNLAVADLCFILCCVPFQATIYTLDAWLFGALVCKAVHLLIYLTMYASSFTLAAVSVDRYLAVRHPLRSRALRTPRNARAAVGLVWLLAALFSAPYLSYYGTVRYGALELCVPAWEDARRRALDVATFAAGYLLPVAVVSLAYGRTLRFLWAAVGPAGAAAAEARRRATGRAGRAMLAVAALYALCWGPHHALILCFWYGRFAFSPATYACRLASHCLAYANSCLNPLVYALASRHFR
TAAR1 antag: antagonists of human TAAR1 | AID 624466 | inhibition, % at 3 µM | 360,000 compounds, 1.5% hits | CHO RD-HGA16 TAAR1, Fluo-8 calcium fluorescence, antagonist;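 active means inhibition above a per-plate cutoff, the mean inhibition of test compounds on that plate plus 3 SD, cut at about 49% in these data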;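 further: 0% = DMSO plus EC80 beta-PEA response and 100% = DMSO alone without agonist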
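test system = CHO RD-HGA16 cells bearing hTAAR1 | replication = singlicate | controls = DMSO-only wells and EC80 β-PEA-stimulated wells | reagent = EC80 β-phenethylamine stimulus | read-out basis = percent inhibition of PEA-evoked calcium signal, max/basal emission ratio | schedule = seeding 17-24 h prior, 75-min 37 °C, 30-min RT dye loading | signal = kinetic Fluo-8 calcium fluorescence measurement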
CHO parental Ca: counter-screen for OX1R antagonists: effect in parental CHO cells. parental CHO-K1, ATP-induced calcium, Fluo-8 fluorescence. inhibition, % at 5.6 µM. 330,000 compounds, 0.63% hits;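 active means inhibition above that plate's mean sample inhibition plus 3 SD, cut at about 26% in these data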;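 further: 0% = ATP-challenged DMSO wells and 100% = DMSO wells without ATP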
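Material – parental CHO cells · Reagent – ATP stimulus · Compound – single nominal dose of 5.6 µM per compound · Detection – Fluo-8 fluorescence · Read-out basis – percent inhibition of calcium signal · Controls – ATP-challenged DMSO wells low, unchallenged DMSO wells high · Repeats – no replicates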
TAAR1 ag: human TAAR1 agonism; Q96RJ0; CHO RD-HGA16 TAAR1, Fluo-8 calcium fluorescence; vehicle wells 0%, saturating PEA agonist 100%; activation, % at 3 µM; 360,000 compounds, 0.99% hits;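 active means activation above the mean activation of all test compounds in the run plus 3 SD, cut at about 38% in these data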
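Assay system: CHO-derived RD-HGA16 cells with stable Gα16 and human TAAR1; timing: 17-24 h seeding, 75 min 37 °C dye, 30 min RT; read-out: % activation from peak over basal fluorescence ratio, DMSO-to-PEA scaled; measured by: kinetic Fluo-8 calcium fluorescence; benchmarks: low control DMSO, high control PEA (EC100); doses: 3 µM single concentration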
* hit, by the source's call; . = not tested or not shown.

SMILES	OX1R antag-1	OX1R antag-2	GalR3 antag	TAAR1 antag	CHO parental Ca	TAAR1 ag
CCC(=O)Oc1c(S(=O)(=O)c2ccc(C)cc2)c(C)nn1C(C)(C)C	47	-23	-4	5	8	7
Cc1ccc(NC(=O)COC(=O)Cn2cnc3ccccc32)c([N+](=O)[O-])c1	74*	20	-4	-8	38*	4
Cc1ccc(C)c(C(=O)COC(=O)c2n[nH]c3ccccc23)c1	36*	-14	-5	41	-16	1
O=C(NCC(c1ccco1)N1CCc2ccccc2C1)c1ccccc1Br (configuration not stated)	9	1	-6	7	-14	35
CC(=O)Nc1ccc(S(=O)(=O)N(Cc2ccccc2)C(C)C)cc1	43*	-8	-6	13	3	9
COc1ccc2[nH]c3c(c2c1)CCN1C(=O)N([C@@H](C)C(=O)NC2CCCCC2C)C(=O)[C@]31C (some centres not stated)	47*	-3	0	-15	-17	-1
CC(=O)c1c(C)[nH]c(C(=O)COC(=O)CCSc2ccccc2)c1C	3	-24	-3	22	-5	13
COc1ccc(CCNC(=O)c2cc3c(=O)n4ccccc4nc3n(CCCN3CCOCC3)c2=N)cc1OC	74*	8	-8	-5	-18	1
Cn1ncc([N+](=O)[O-])c1C(=O)N/N=C/c1cccc([N+](=O)[O-])c1	54*	-9	-3	-17	-4	6
O=C(c1[nH]c(C(F)(F)F)nc1-c1ccccc1)N1CCCCC1	.	.	-8	-4	.	2
Cc1nn(-c2ccccc2)c(C)c1NC(=O)COC(=O)c1ccc(S(=O)(=O)C(F)F)cc1	12	-31	-2	49*	-13	16
COc1ccc(NC(=O)C2CCCCN2S(=O)(=O)c2ccccc2)cc1S(=O)(=O)N1CCOCC1 (configuration not stated)	.	.	-8	58*	.	21
CN(C)S(=O)(=O)Oc1ccc(C(=O)Nc2cccc(C(F)(F)F)c2)cc1	51*	1	-3	41	53*	6
COc1ccccc1N=Nc1nc(-c2ccccc2)c(-c2ccccc2)[nH]1	66*	0	-2	24	26	-2
Cc1c(C(=O)N2CCCCC2)sc(NC(=O)c2ccco2)c1C#N	5	-42	-5	-11	-18	1
CN(CCOc1ccccc1)C(=O)c1cc([N+](=O)[O-])cc([N+](=O)[O-])c1	38*	-13	-5	8	-9	10
C#CCOCCOCCOCCNc1nc(N2CCN(C(=O)CCCCCCCCCCNC(=O)[C@H](CCCCN)n3cc(CCO)nn3)CC2)nc(N2CCN(C(=O)CCCCCCCCCCNC(=O)[C@H](CCCN=C(N)N)n3cc(C[C@@H](C)CC)nn3)CC2)n1	-15	-30	.	.	-22	.
Cc1ccc(NC(=O)c2nc(C)n(-c3ccc([N+](=O)[O-])cc3)n2)cc1	26	-14	.	.	-9	.
CC(SCc1ccccc1)C(=O)Nc1ccc(F)cc1 (configuration not stated)	26	-23	0	-4	-11	-2
CCN(C(=O)COC(=O)c1cncc(Br)c1)C1CCS(=O)(=O)C1 (configuration not stated)	15	-10	-5	6	7	7
CC(C)Oc1ccc(F)cc1-c1cc(C(=O)Nc2ccc(C(C)(C)C)cc2)[nH]n1	.	.	-3	-22	.	0
CCc1nnc(NC(=O)C2c3ccccc3Oc3ccccc32)s1	-7	-28	-1	-24	-41	51*
COc1ccc(C(=O)c2sc(Nc3ccccc3)nc2N)cc1	.	.	-5	-3	.	16
CC(=O)Nc1nc(SCc2cccc3ccccc23)n[nH]1	12	-8	-4	2	1	10
CCOC(=O)c1c(C)[nH]c(C)c1C(=O)CSc1nc2ccccc2c(=O)n1-c1ccc(C)cc1	15	-13	-4	1	-15	2
Cn1c(=O)c2c(ncn2CC(=O)Nc2nc(-c3ccccc3Cl)cs2)n(C)c1=O	10	4	-4	19	-6	39*
Cc1cccc(NC(=O)c2c(-c3ccccc3)noc2C)n1	1	-13	4	-18	-12	-1
C=CCSc1nnc(-c2cc3c(-c4ccccc4)nn(C)c3s2)n1C	75*	-4	0	1	-29	12
COc1ccc(S(=O)(=O)N2CCOC2CNC(=O)C(=O)NCCc2c[nH]c3ccccc23)cc1 (configuration not stated)	14	-2	.	35	5	17

Bioassay records (PubChem)
